Assay outcomes as filed in PubChem BioAssay.
Compounds with a hit are over-represented: about 1.7% of the library has one in this group of screens.
Pemphigus Ab inh – inhibitors of pemphigus antibody binding to DSG3, primary screen, biochemical, bead-based, flow cytometry, scFv-GFP; binding (percent of control), % at 10 µM; DSG3-coupled beads, scFv-anti-DSG3-GFP binding; stronger effect = lower value; hit rate 0.48% among 310,000; AID 588358, 2011; Desmoglein-3 (Homo sapiens), P32926;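 active means binding more than 3 SD below its plate's average and above zero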
Target sequence (P32926 whole entry, looked up): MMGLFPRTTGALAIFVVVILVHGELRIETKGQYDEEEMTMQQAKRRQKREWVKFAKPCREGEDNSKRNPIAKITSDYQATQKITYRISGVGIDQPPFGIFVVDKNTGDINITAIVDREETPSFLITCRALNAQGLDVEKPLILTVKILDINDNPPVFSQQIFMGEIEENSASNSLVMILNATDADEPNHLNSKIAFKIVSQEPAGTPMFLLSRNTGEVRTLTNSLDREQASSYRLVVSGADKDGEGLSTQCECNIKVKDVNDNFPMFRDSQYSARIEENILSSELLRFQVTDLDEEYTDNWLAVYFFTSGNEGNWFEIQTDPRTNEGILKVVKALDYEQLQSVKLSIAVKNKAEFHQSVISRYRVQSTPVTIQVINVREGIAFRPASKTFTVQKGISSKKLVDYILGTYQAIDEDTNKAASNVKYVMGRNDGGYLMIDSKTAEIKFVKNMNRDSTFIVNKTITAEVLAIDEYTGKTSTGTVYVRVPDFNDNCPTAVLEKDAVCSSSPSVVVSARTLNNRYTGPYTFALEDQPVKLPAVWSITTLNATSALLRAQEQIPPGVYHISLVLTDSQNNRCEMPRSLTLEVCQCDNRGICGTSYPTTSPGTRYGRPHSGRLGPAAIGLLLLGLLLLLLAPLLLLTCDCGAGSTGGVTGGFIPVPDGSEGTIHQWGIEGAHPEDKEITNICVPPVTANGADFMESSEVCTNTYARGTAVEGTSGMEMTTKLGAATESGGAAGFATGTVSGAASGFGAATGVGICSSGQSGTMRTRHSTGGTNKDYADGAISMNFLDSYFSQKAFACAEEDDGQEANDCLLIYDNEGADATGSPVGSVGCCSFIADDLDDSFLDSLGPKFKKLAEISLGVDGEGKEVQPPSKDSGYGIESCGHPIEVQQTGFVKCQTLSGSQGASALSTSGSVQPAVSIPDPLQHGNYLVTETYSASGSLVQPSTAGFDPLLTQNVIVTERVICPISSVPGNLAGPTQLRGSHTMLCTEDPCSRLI
T cell modulator – modulators of CD8 T cell-vesicle binding, primary screen, mouse 2C CD8+ T cells, flow cytometry; 2C CD8+ T cell-vesicle binding; stronger effect = lower value; response (vesicle binding), % at 7 µM; hit rate 0.068% among 330,000; AID 2052, 2009;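 active means response, share of CD8 T cells binding vesicles, and their 90th percentile fluorescence all below set limits, cut at about 80% in these data, passing the limit was not always enough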;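 further: values below 100% mean blocked vesicle binding to the CD8+ T cells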
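System: murine 2C transgenic CD8+ T lymphocytes; also added: QL9-loaded Drosophila micro-vesicles; times: binding 1.5 h at 37 °C; measured by: flow cytometry, PE anti-B7-1 (FL2) versus Alexa647 anti-CD8 (FL8), PFA-fixed; control set: Peptide-free naked vesicles (low) and QL9 vesicles with 0.7% DMSO vehicle (high)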
Myeloid diff MLP – induction of myeloid progenitor differentiation, primary screen, cell-based, flow cytometry, MLPCN library; ER-HoxA9 myeloid progenitors, lysozyme-GFP differentiation; calls only at 10 µM; hit rate 1% among 360,000; AID 624256, 2012;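 active means normalized GFP-positive differentiation at or above the plate's own cutoff, the solvent-only control mean plus 3 SD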;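 further: cells exposed to compound for four days before flow analysis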
Vif inh – HIV Vif self-association inhibitors, primary screen, imaging, HEK293T, single point; HEK293T cells, Vif self-association by quenched fluorescence, 24 h; inhibition, % at 7.49 µM; hit rate 0.35% among 340,000; in the data active means inhibition above about 50%, passing the limit was not always enough
A number is an active result; n = inactive; u = inconclusive; x = no result shown; + = active, no number.

SMILES | Pemphigus Ab inh | T cell modulator | Myeloid diff MLP | Vif inh
COC(=O)c1sc2cc([N+](=O)[O-])cc(SCC(C)C)c2c1N | n | n | + | n
O=C1CSC(=S)N1N=Cc1c(F)cccc1Cl | n | x | n | n
Cc1ccc(S(=O)(=O)N2C[C@H]3n4c(=O)ccc(=O)n4C[C@H](OC(=O)NCc4ccccc4F)[C@@]3(O)C2)cc1 | n | x | n | n
CCCCn1c(NC(=O)CC)c(C#N)c2nc3ccccc3nc21 | x | n | n | x
Cc1ccc(C(=O)Nc2nn(C)c3cccc(F)c23)cc1 | n | n | n | 50
O=C1NC[C@H](CCCCN2CCN(CCC3CCCCC3)C(=O)C2=O)N(CCc2ccc(O)cc2)C1=O | x | x | n | x
N=C(N)c1ccc(N=Nc2c(O)ccc3c2[nH]c2ccccc23)cc1 | 69.0 | x | n | n
CSc1nc2ccc(NC(=O)C3CC(=O)N(Cc4ccccc4)C3)cc2s1 (configuration not stated) | n | n | + | n
Cc1cc(C)n2c(Nc3ccc4c(c3)OCCO4)c(-c3cc4ccccc4o3)nc2n1 | x | x | n | x
Cc1ccc(CCNC(=O)C2CCN(S(=O)(=O)c3ccc4c(c3)CCC(=O)N4)CC2)cc1 | 77 | n | n | n
CC(=O)NC(c1ccccc1)c1nc(/C=C/c2ccccc2)cs1 (configuration not stated) | x | x | n | n
COC(=O)/C=C1\OCc2c(F)cccc21 | x | x | n | x
Cc1cn([C@H]2C[C@H](O)[C@@H](/C=C/C(=O)NCc3ccco3)O2)c(=O)[nH]c1=O | x | x | + | n
COc1ccc(CCN(C)CCc2ccc(OC)c(OC)c2)cc1OC | n | n | + | n
CC1(C(=O)NCc2ccccc2)CSCC(=O)N1CC(F)(F)F (configuration not stated) | x | x | n | x
O=C(O)Cc1ccc(C(=O)c2ccc(Cl)cc2Cl)s1 | n | n | n | n
Cc1ccc(S(=O)(=O)c2ccc([N+](=O)[O-])o2)cc1 | x | x | u | 90
S=C(NCc1ccccc1)Nc1ccncc1 | n | n | + | n
Cc1cccc(C)c1NC(=O)C1C(c2ccc3c(c2)OCO3)=Nc2ccccc2N1C(=O)c1ccccc1 (configuration not stated) | x | x | n | x
COc1cc2c3nnc(-c4ccc(F)cc4)c-3cn(Cc3cccc(C)c3)c2cc1OC | n | n | + | x
CN=C1NC(C)(C)C2CCC(C)(CC2)S1 | n | x | + | n
CCC(C)(C)NC(=O)C(c1ccncc1)N(C(=O)Cn1nnc2ccccc21)c1cc2c(cc1C(C)=O)OCO2 (configuration not stated) | 84 | n | n | x
Cc1csc(NC(=O)CSc2ncnc3c2cnn3-c2ccccc2Cl)n1 | n | n | n | 73
Cc1c(C(=O)NCc2ccccn2)oc2ccc(S(=O)(=O)N3CCOCC3)cc12 | n | n | n | 86
OC(Cc1ccccc1Br)c1ncc(-c2ccc(Cl)cc2)[nH]1 (configuration not stated) | x | x | n | x
SMILES | Pemphigus Ab inh | T cell modulator | Myeloid diff MLP | Vif inh
COc1cccc(OCCNC(=O)c2cc([N+](=O)[O-])cc([N+](=O)[O-])c2)c1 | n | n | + | n
NC(CCC(=O)NC(CS)C(=O)NCC(=O)O)C(=O)O (configuration not stated) | n | x | + | n
CC(C)(C)OC(=O)C[C@H]1C/C=C\C[C@H](CC(=O)N[C@H](CO)Cc2ccccc2)C(=O)N[C@H](Cc2ccccc2)COC1=O | n | n | n | n
CCN1CC=C2C(C#N)=C(N)C(C#N)(C#N)C(c3cc(Cl)ccc3Cl)C2C1 (configuration not stated) | n | n | + | n
CC(C)OCCCN(C)C1CCN(S(=O)(=O)c2ccc(-c3cc(C(F)(F)F)no3)s2)CC1 | x | n | + | n
O=C(/C=C/c1ccccc1)NC(=S)Nc1ccccc1 | n | n | n | n
O=c1n(Cc2ccccc2)c(O)c2n1Cc1ccccc1N=C2c1ccc(C(F)(F)F)cc1 | x | x | n | n
O=C(NCCc1ccccc1)C1CCCN1C(=O)Nc1ccccc1 (configuration not stated) | n | n | n | n
CC1CCCCN1C(=O)c1ccc(S(=O)(=O)N2CCCCC2C)cc1 (configuration not stated) | n | n | n | n
NC(=O)C1CCN(c2nc(-c3ccc(Br)cc3)cs2)CC1 | 58 | n | n | n
CCC(=O)Nc1c(C#N)c2nc3ccccc3nc2n1-c1ccccc1C | n | n | n | n
